# Source: ChEMBL document CHEMBL4622976, “Development of pH/Glutathione-Responsive Theranostic Agents Activated by Glutathione S-Transferase π for Human Colon Cancer” (J Med Chem, 2020)
# Active and inactive are the calls of the source. No cut-off for these calls is given here.
# How the values were obtained:
# [1] = Toxicity in ip dosed ICR mouse for 14 days; format: organism-based; settings: in vivo
# Summary of the method: (§1)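 Female ICR mice, randomised, n = 10 per group. Single intraperitoneal dose of 240.0, 300.0, 375.0, 468.8 or 585.9 mg/kg, or vehicle. Deaths recorded at 1 h, 4 h, days 1–4 and days 5–14. Body weight, drinking, eating and activity observed over 14 days. Survival percentage taken on day 14; LD50 derived from the dose–mortality data.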
# [2] = test system: HepG2; assay: Antiproliferative activity against human HepG2 cells by MTT assay; format: functional, cell-based
# Summary of the method: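 MTT assay. Cells were grown in DMEM/RPMI 1640 with 10% FBS, penicillin and streptomycin at 37 °C under 5% CO2. After a PBS wash, cells got 0.5 mg/mL MTT for 3 h at 37 °C. Formazan was dissolved in DMSO and absorbance read at 570 nm. Inhibition was expressed as a percentage and IC50 calculated. Means ± SD come from three separate experiments.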
# [3] = Drug localization in tumor of intra-operative mouse xenografted with human HT-29/Luc cells at 40 mg/kg, iv measured after 1 hrs post dose by fluorescence imaging assay; format: ADME, organism-based, Neoplasm; settings: in vivo
# Summary of the method: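 Mice carrying subcutaneous HT29 tumours (1×10^6 cells, grown 3–4 weeks) received 40 mg/kg iv. They were imaged under 1% pentobarbital at 0, 1, 2, 4, 8 and 24 h post-injection (465 nm excitation filter, GFP emission filter). Excised tumours and major organs were then imaged ex vivo.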
# [4] = Drug metabolism assessed as GSTpi (unknown origin) mediated compound fluorescence activation at 1 uM in presence of 1 mM Fe2+ by HPLC analysis; format: ADME; settings: human
# Summary of the method: (§2)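 Selectivity test: compound (1 µM) with catalytic GSTπ and each analyte in water with 1% (v/v) DMSO at pH 4.0, 37 °C for 0.5 h. Analytes were cations at 1 mM; amino acids, vitamin C, Na2S and GSH at 100 µM. Readout was fluorescence emission spectra (excitation 440 nm, recorded 450–650 nm).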
# [5] = Toxicity in ICR mouse assessed as induction of animal survival rate at 585.9 mg/kg, ip measured after 14 days; format: organism-based; settings: in vivo; summary of the method: as §1
# [6] = Drug metabolism assessed as GSTpi (unknown origin) mediated compound fluorescence activation at 1 uM in presence of 100 uM glutamate by HPLC analysis; format: ADME; settings: human; summary of the method: as §2
# [7] = test system: HT-29; assay: Antitumor activity against human HT-29 cells xenografted in nude BALB/c mouse assessed as reduction in tumor volume at 20 mg/kg, ip dosed every day for 21 days; format: functional, organism-based
# [8] = Toxicity in ICR mouse assessed as induction of animal survival rate at 240 mg/kg, ip measured after 14 days; format: organism-based; settings: in vivo; summary of the method: as §1
# [9] = Toxicity in ICR mouse assessed as induction of animal death at 240 to 300 mg/kg, ip measured after 2 days; format: organism-based; settings: in vivo, 48 h; summary of the method: as §1
# [10] = test system: HT-29; assay: Induction of apoptosis in human HT-29 cells assessed as increase in cleaved PARP protein level incubated for 72 hrs by Western blot analysis; format: functional, cell-based
# Summary of the method: (§3)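 HT29 cells (1.5×10^5/mL) were treated for 72 h and lysed. Lysate (0.05 mg/lane) was run on 12% SDS-PAGE and transferred to nitrocellulose. After blocking in 5% non-fat milk, blots were probed for Bax, Bcl-2, cleaved caspase-3, cleaved PARP, LC3, p62 and beclin-1. Levels were normalised to β-actin, and means ± SD taken from three independent assays.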
# [11] = Toxicity in ICR mouse assessed as induction of animal death at 240 to 468.8 mg/kg, ip measured after 5 to 14 days; format: organism-based; settings: in vivo; summary of the method: as §1
# [12] = Drug metabolism assessed as GSTpi (unknown origin) mediated compound fluorescence activation at 1 uM in presence of 1 mM Cu2+ by HPLC analysis; format: ADME; settings: human; summary of the method: as §2
# [13] = test system: HT-29; assay: Induction of autophagy in human HT-29 cells assessed as reduction in p62 protein level incubated for 72 hrs by Western blot analysis; format: functional, cell-based
# Summary of the method: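 HT29 cells (1.5×10^5/mL) exposed to compound or vehicle for 72 h, then lysed. Lysates (0.05 mg/lane) run on 12% SDS-PAGE, transferred to nitrocellulose, blocked with 5% non-fat milk and probed for LC3, p62, beclin-1 and β-actin. Bands quantified relative to β-actin, with LC3-II/LC3-I ratio also calculated; means ± SD from three independent assays.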
# [14] = Toxicity in ICR mouse assessed as induction of animal death at 240 to 585.9 mg/kg, ip measured after 1 hr; format: organism-based; settings: in vivo; summary of the method: as §1
# [15] = Toxicity in ICR mouse assessed as induction of animal survival rate at 300 mg/kg, ip measured after 14 days; format: organism-based; settings: in vivo; summary of the method: as §1
# [16] = Toxicity in ICR mouse assessed as induction of animal death at 240 to 300 mg/kg, ip measured after 4 days; format: organism-based; settings: in vivo, 96 h; summary of the method: as §1
# [17] = test system: HT-29; assay: Antitumor activity against human HT-29 cells xenografted in nude BALB/c mouse assessed as tumor weight level at 40 mg/kg, ip dosed every day for 21 days (reference value: 1.49 +/- 0.27 g); format: functional
# [18] = Toxicity in ICR mouse assessed as induction of animal survival rate at 375 mg/kg, ip measured after 14 days; format: organism-based; settings: in vivo; summary of the method: as §1
# [19] = test system: HT-29; assay: Induction of apoptosis in human HT-29 cells at 2.5 uM incubated for 72 hrs by FITC-AnnexinV/PI staining based flow cytometry relative to control; format: functional
# Summary of the method: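 HT29 cells were cultured 12 h, then exposed to compound (0.4, 1.0, 2.5 µM) or vehicle for 72 h. Harvested cells were stained with Annexin V and PI, and apoptotic cell percentages measured by flow cytometry. Means ± SD come from three separate experiments.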
# [20] = test system: HT-29; assay: Induction of apoptosis in human HT-29 cells assessed as reduction in Bcl2 protein level incubated for 72 hrs by Western blot analysis; format: functional, cell-based; summary of the method: as §3
# [21] = Drug metabolism assessed as GSTpi (unknown origin) mediated compound fluorescence activation at 1 uM in presence of 100 uM lysine by HPLC analysis; format: ADME; settings: human; summary of the method: as §2
# [22] = Drug metabolism assessed as GSTpi (unknown origin) mediated compound fluorescence activation at 1 uM in presence of 50 uM […] by HPLC analysis; format: ADME; settings: human
# [23] = Drug localization in tumor of intra-operative mouse xenografted with human HT-29/Luc cells at 40 mg/kg, iv measured over 7 hrs post dose by fluorescence imaging assay; format: ADME, organism-based, Neoplasm; settings: in vivo
# [24] = Toxicity in ICR mouse assessed as induction of abnormality in drinking behavior at 240 mg/kg, ip for 14 days; format: organism-based; settings: in vivo, 336 h
# Summary of the method: (§4)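 Female ICR mice (n = 10 per group) given a single intraperitoneal dose at 240.0, 300.0, 375.0, 468.8 or 585.9 mg/kg, or vehicle. Deaths recorded at 1 h, 4 h and daily through day 14. Body weight, drinking, eating and activity observed for abnormality; LD50 derived from mortality.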
# [25] = Toxicity in ICR mouse assessed as induction of animal survival rate at 468.8 mg/kg, ip measured after 14 days; format: organism-based; settings: in vivo; summary of the method: as §1
# [26] = Toxicity in ICR mouse assessed as induction of abnormality in general activity behavior at 240 mg/kg, ip for 14 days; format: organism-based; settings: in vivo, 336 h; summary of the method: as §4
# [27] = Toxicity in ICR mouse assessed as induction of animal death at 240 to 375 mg/kg, ip measured after 1 day; format: organism-based; settings: in vivo, 24 h; summary of the method: as §1
smiles,measurement,setting,value
COc1cc(-c2nc(NC(=O)OCC3=CCCCC3=O)cc3c2[nH]c2ccccc23)cc(OC)c1OC,LD50 at 336 h,[1],475 mg/kg
same,IC50,[2],1.57 µM
same,Drug uptake,[3],Active
same,Drug metabolism,[4],Metabolite_Notdetected
same,survival at 336 h,[5],10%
same,Drug metabolism,[6],Metabolite_Notdetected
same,Activity,[7],Active
same,survival at 336 h,[8],100%
same,Activity,[9],Non-Toxic
same,Activity,[10],Dose-dependent effect
same,Activity,[11],Non-Toxic
same,Drug metabolism,[12],Metabolite_Notdetected
same,Activity,[13],Dose-dependent effect
same,Activity,[14],Non-Toxic
same,survival at 336 h,[15],100%
same,Activity,[16],Non-Toxic
same,Activity,[17],0.48 g
same,survival at 336 h,[18],80%
same,Activity,[19],52.3%
same,Activity,[20],Dose-dependent effect
same,Drug metabolism,[21],Metabolite_Notdetected
same,Drug metabolism,[22],Metabolite_Notdetected
same,Drug uptake,[23],Active
same,Activity,[24],Non-Toxic
same,survival at 336 h,[25],40%
same,Activity,[26],Non-Toxic
same,Activity,[27],Non-Toxic
